Experimental data reported in ChEMBL document CHEMBL1938358, “A multivalent approach to the discovery of long-acting β(2)-adrenoceptor agonists for the treatment of asthma and COPD” (Bioorg Med Chem Lett, 2012).
The source made the active and inactive calls. No cut-off for these calls is given here.

Key:
[1] = target: T1, Beta-2 adrenergic receptor (Homo sapiens, UniProt P07550); experiment: Displacement of [3H]dihydroalprenolol from beta2-adrenoceptor after 90 mins by liquid scintillation counting
Target sequence in this assay (P07550 whole entry): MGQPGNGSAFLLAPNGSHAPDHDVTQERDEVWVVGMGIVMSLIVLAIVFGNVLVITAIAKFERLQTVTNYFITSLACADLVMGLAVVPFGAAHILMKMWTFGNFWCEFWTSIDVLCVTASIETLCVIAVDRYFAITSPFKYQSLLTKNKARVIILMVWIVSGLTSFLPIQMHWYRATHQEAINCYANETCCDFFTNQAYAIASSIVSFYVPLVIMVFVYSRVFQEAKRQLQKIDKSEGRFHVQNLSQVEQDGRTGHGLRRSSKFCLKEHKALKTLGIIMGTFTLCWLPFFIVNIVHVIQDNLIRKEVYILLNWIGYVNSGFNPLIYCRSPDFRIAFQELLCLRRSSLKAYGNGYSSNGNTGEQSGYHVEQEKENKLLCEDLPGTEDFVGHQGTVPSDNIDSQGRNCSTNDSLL

[2] = target: T1, Beta-2 adrenergic receptor; experiment: Agonist activity at recombinant human beta2-adrenoceptor expressed in whole cells assessed as cAMP accumulation by homogeneous radioimmunoassay; format: functional, cell-based
Target sequence in this assay (P07550 whole entry): as above

[3] = target: Beta-1 adrenergic receptor (Homo sapiens, UniProt P08588); experiment: Agonist activity at recombinant human beta1-adrenoceptor expressed in whole cells assessed as cAMP accumulation by homogeneous radioimmunoassay; format: functional, cell-based
Sequence of Beta-1 adrenergic receptor (P08588 whole entry): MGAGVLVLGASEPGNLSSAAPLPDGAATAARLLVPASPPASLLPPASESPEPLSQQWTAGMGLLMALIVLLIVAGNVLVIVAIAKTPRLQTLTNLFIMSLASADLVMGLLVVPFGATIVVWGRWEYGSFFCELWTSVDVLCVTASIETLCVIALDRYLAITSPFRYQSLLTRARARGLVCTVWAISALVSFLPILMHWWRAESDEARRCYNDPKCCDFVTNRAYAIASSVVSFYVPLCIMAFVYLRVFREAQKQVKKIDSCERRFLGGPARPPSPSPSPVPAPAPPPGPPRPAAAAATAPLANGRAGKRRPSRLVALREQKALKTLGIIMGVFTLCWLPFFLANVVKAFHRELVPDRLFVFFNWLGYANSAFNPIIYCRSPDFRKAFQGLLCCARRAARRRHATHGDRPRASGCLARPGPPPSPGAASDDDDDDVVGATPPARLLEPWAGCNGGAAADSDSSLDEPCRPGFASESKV

Cavia porcellus [4] = experiment: Bronchoprotective activity in Ach-stimulated guinea pig assessed as reduction in pulmonary resistance at 30 ug/mL administered via nebulization measured after 1.5 hrs by head-out plethysmography; format: functional, organism-based
Procedure, shortened: (§1)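 Guinea pigs dosed by nebulization, with water as control. Pulmonary resistance was measured in anesthetized, spontaneously breathing animals by head-out plethysmography. Bronchoconstriction was induced with increasing intravenous acetylcholine doses. The read-out was PD2, the ACh dose needed to double baseline resistance.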

[5] = target: T1, Beta-2 adrenergic receptor; experiment: Ratio of pEC50 for recombinant human beta2-adrenoceptor expressed in whole cells to pEC50 for beta2-adrenoceptor endogenously expressed in human BEAS-2B cells; format: cell-based
Procedure, shortened: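 cAMP accumulation was measured by homogeneous radioimmunoassay (Flashplate) in two systems: whole cells overexpressing cloned human β2-adrenoceptor, and BEAS-2B human bronchial epithelial cells with endogenous β2-adrenoceptor. Potency was taken from each, and intrinsic activity from BEAS-2B.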
Target sequence in this assay (P07550 whole entry, looked up): as the sequence (P07550 whole entry) above

[6] = target: T1, Beta-2 adrenergic receptor; experiment: Agonist activity at beta2-adrenoceptor endogenously expressed in human BEAS-2B cells assessed as cAMP accumulation by homogeneous radioimmunoassay; format: functional, cell-based
Target sequence in this assay (P07550 whole entry): as above

Homo sapiens = organism: Homo sapiens; experiment: Selectivity ratio of pEC50 for recombinant human beta2-adrenoceptor to pEC50 for human beta1-adrenoceptor
Procedure, shortened: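 Agonist stimulation of cAMP accumulation was measured by homogeneous radioimmunoassay (Flashplate) in whole cells overexpressing cloned human β2- or β1-adrenoceptor. Selectivity was calculated as the ratio of agonist EC50 potencies at the two subtypes.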

Cavia porcellus [7] = experiment: Bronchoprotective activity in Ach-stimulated guinea pig assessed as reduction in pulmonary resistance at 30 ug/mL administered via nebulization measured at 48 hrs post-dosing by head-out plethysmography; format: functional, organism-based; procedure, shortened: as §1
Cavia porcellus [8] = experiment: Bronchoprotective activity in Ach-stimulated guinea pig assessed as reduction in pulmonary resistance at 300 ug/mL administered via nebulization measured after 24 hrs by head-out plethysmography; format: functional, organism-based

| Structure (SMILES) | IC50 [1] [nM] | EC50 [2] [nM] | other results |
| --- | --- | --- | --- |
| OCc1cc(C(O)CNC2CCC(CC3CCC(NCC(O)c4ccc(O)c(CO)c4)CC3)CC2)ccc1O (configuration not stated) | 20000 | – | – |
| Nc1c(Cl)cc([C@@H](O)CNCCc2ccc(NC[C@H](O)c3ccccc3)cc2)cc1Cl | – | 0.398 | – |
| OCc1cc(C(O)CNC2Cc3ccc(NCC(O)c4ccccc4)cc3C2)ccc1O (configuration not stated) | – | 5.01 | – |
| CC(C)CCc1ccc(C(O)CNc2ccc(CCNCC(O)c3ccc(O)c(CO)c3)cc2)cc1 (configuration not stated) | – | 63.1 | – |
| COc1ccc(C(O)CNc2ccc(CCNCC(O)c3ccc(O)c(CO)c3)cc2)c(OC)c1 (configuration not stated) | – | 39.8 | – |
| OCc1cc(C(O)CNCCCCCCNCC(O)c2ccc(O)c(CO)c2)ccc1O (configuration not stated) | 7940 | – | – |
| OC(CNCCc1ccc(NCC(O)c2ccccc2)cc1)c1ccccc1 (configuration not stated) | 251 | – | – |
| OCc1cc(C(O)CNCCc2ccc(NCC(O)c3ccc(O)c(CO)c3)cc2)ccc1O (configuration not stated) | 251 | – | – |
| OCc1cc(C(O)CNCCCCNCC(O)c2ccc(O)c(CO)c2)ccc1O (configuration not stated) | 10000 | – | – |
| O=c1ccc2c([C@@H](O)CNCCc3ccc(NC[C@H](O)c4ccccc4)cc3)ccc(O)c2[nH]1 | – | 0.126 | Ratio [5]: 10; EC50 [6]: 1.26 nM |
| OCc1cc(C(O)CNCc2ccc(NCC(O)c3ccc(O)c(CO)c3)cc2)ccc1O (configuration not stated) | 2000 | – | – |
| CC(C)(CNCC(O)c1ccc(O)c(CO)c1)CNCC(O)c1ccc(O)c(CO)c1 (configuration not stated) | 251000 | – | – |
| OCc1cc(C(O)CNCCc2ccc(CCNCC(O)c3ccc(O)c(CO)c3)cc2)ccc1O (configuration not stated) | 100000 | – | – |
| OCc1cc(C(O)CNCC2CCCC(CNCC(O)c3ccc(O)c(CO)c3)C2)ccc1O (configuration not stated) | 10000 | – | – |
| COc1ccc(OC)c(C(O)CNc2ccc(CCNCC(O)c3ccc(O)c(CO)c3)cc2)c1 (configuration not stated) | – | 6.31 | – |
| OCc1cc(C(O)CNCCCCCCOCCCCc2ccccc2)ccc1O (configuration not stated) | – | – | Activity (Cavia porcellus [8]): Active; Activity (Cavia porcellus [7]): inactive |
| OCc1cc(C(O)CN[C@H]2CC[C@H](NCC(O)c3ccc(O)c(CO)c3)CC2)ccc1O (some centres not stated) | 5010 | – | – |
| OCc1cc(C(O)CNCc2ccc(CNCC(O)c3ccc(O)c(CO)c3)cc2)ccc1O (configuration not stated) | 50100 | – | – |
| OCc1cc(C(O)CNCc2cccc(CNCC(O)c3ccc(O)c(CO)c3)c2)ccc1O (configuration not stated) | 20000 | – | – |

More lines, main results first:

| IC50 [1] [nM] | EC50 [2] [nM] | Structure (SMILES) | other results |
| --- | --- | --- | --- |
| – | 7.94 | OCc1cc(C(O)CNCCc2ccc(NCC(O)c3ccc(O)cc3)cc2)ccc1O (configuration not stated) | – |
| – | 0.316 | CC(C)(Cc1ccc(NCC(O)c2ccccc2)cc1)NCC(O)c1ccc(O)c(CO)c1 (configuration not stated) | – |
| 39.8 | 0.316 | OCc1cc(C(O)CNCCc2ccc(NCC(O)c3ccccc3)cc2)ccc1O (configuration not stated) | – |
| – | 0.1 | OCc1cc([C@@H](O)CNCCc2ccc(NC[C@H](O)c3ccccc3)cc2)ccc1O | EC50 [3]: 251 nM; Activity (Cavia porcellus [4]): Active; Ratio [5]: 10; EC50 [6]: 1.26 nM; Ratio (Homo sapiens): > 300; Activity (Cavia porcellus [7]): inactive |
| – | 0.0631 | O=CNc1cc([C@@H](O)CNCCc2ccc(NC[C@H](O)c3ccccc3)cc2)ccc1O [MILVETEROL] | EC50 [3]: 25.1 nM; Activity (Cavia porcellus [4]): Active; Ratio [5]: 10; EC50 [6]: 0.501 nM; Ratio (Homo sapiens): > 300; Activity (Cavia porcellus [7]): Active |
| – | 50.1 | CC(C)(C)c1ccc(C(O)CNc2ccc(CCNCC(O)c3ccc(O)c(CO)c3)cc2)cc1 (configuration not stated) | – |
| – | 2 | OCc1cc(C(O)CNCCc2ccc(NCC(O)c3ccc(F)cc3)cc2)ccc1O (configuration not stated) | – |
| – | 50.1 | OCc1cc(C(O)CNCCc2ccc(NCC(O)c3ccc4ccccc4c3)cc2)ccc1O (configuration not stated) | – |
| – | 2.51 | Cc1ccc(C(O)CNc2ccc(CCNCC(O)c3ccc(O)c(CO)c3)cc2)cc1 (configuration not stated) | – |
| – | 2 | CN(CC(O)c1ccccc1)c1ccc(CCNCC(O)c2ccc(O)c(CO)c2)cc1 (configuration not stated) | – |
| – | 39.8 | OCc1cc(C(O)CNCCc2ccc(NCC(O)c3ccc(-c4ccccc4)cc3)cc2)ccc1O (configuration not stated) | – |
| – | 1.58 | OCc1cc(C(O)CNCCc2ccc(NCC(O)c3ccc(Cl)cc3)cc2)ccc1O (configuration not stated) | – |
| – | 0.398 | OCc1cc(C(O)CNCCc2ccc(OCC(O)c3ccccc3)cc2)ccc1O (configuration not stated) | – |
| – | 0.316 | OCc1cc([C@@H](O)CNCCc2ccc(NC[C@@H](O)c3ccccc3)cc2)ccc1O (mixture of isomers) | EC50 [3]: 251 nM; Ratio [5]: 10; EC50 [6]: 3.98 nM |
